Measurements as given in ChEMBL document CHEMBL1155974, “The nucleoside analogue D-carba T blocks HIV-1 reverse transcription” (J Med Chem, 2009).
Activity calls are given as the source filed them. No cut-off for these calls is given here.

Assays:
[1] = molecular target: Human immunodeficiency virus type 1 reverse transcriptase (Human immunodeficiency virus 1) (UniProt Q72547); assay: Inhibition of HIV1 reverse transcriptase-mediated viral DNA synthesis at 5 uM using UA template by PAGE in presence of thymidine triphosphate
In short: (§1)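 Competition primer-extension: labeled primer on DNA or RNA template of identical sequence (RNA reactions supplemented with RNase inhibitor), HIV-1 RT (1.0 µg), 10.0 µM each dATP/dCTP/dGTP. TTP:analog triphosphate at 1:5 or 1:1, totalling 10.0 µM; 37°, timed intervals, EDTA stop, 15% sequencing gel to score pausing.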

[2] = molecular target: Human immunodeficiency virus type 1 reverse transcriptase (Human immunodeficiency virus 1) (UniProt Q72547); assay: Inhibition of HIV1 reverse transcriptase-mediated viral DNA synthesis at 10 uM by PAGE
[3] = molecular target: Human immunodeficiency virus type 1 reverse transcriptase (Human immunodeficiency virus 1) (UniProt Q72547); assay: Inhibition of HIV1 reverse transcriptase-mediated viral DNA synthesis at 5 uM using TA template by PAGE in presence of thymidine triphosphate; in short: as §1
[4] = Inhibition of HIV1 reverse transcriptase SSGR/T215Y mutant-mediated viral DNA synthesis in human HOS cells assessed as luciferase activity treated 3 hrs before infection measured after 48 hrs by luminescence assay; assay type: cell-based; conditions: Human immunodeficiency virus 1, HOS
In short: (§2)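 Single-cycle infection with a VSV-G-pseudotyped, Env-deleted HIV-1 luciferase vector carrying wt or NRTI-resistant RT, made by calcium phosphate transfection of 293 cells, harvested at 48 h and diluted 1:5. HOS or HSV-TK-expressing HOS 313 cells were seeded at 4000/well, pretreated with compound for 3 h, then infected for 48 h. Luciferase was normalized to untreated infection of the same RT variant. IC50 came from a four-parameter sigmoidal fit.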

[5] = molecular target: Human immunodeficiency virus type 1 reverse transcriptase (Human immunodeficiency virus 1) (UniProt Q72547); assay: Ratio of IC50 for inhibition of HIV1 wild type reverse transcriptase-mediated viral DNA synthesis in human HOS cells to IC50 for inhibition of HIV1 wild type reverse transcriptase-mediated viral DNA synthesis in human HOS-313 cells expressing HSV thymidine kinase; assay type: cell-based
In short: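 VSV-G-pseudotyped single-round HIV-1 luciferase vector (wt RT) made in 293 cells. HOS or HSV-TK-expressing HOS 313 cells, 4000/well, were pretreated 3 h with compound, infected 48 h, and luminescence read. Activity was normalized to untreated infections, and IC50 was taken from a four-parameter sigmoidal fit in each line.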

[6] = Inhibition of HIV1 reverse transcriptase SSGR/T215Y mutant-mediated viral DNA synthesis in human HOS-313 cells expressing HSV thymidine kinase assessed as luciferase activity treated 3 hrs before infection measured after 48 hrs by luminescence assay; assay type: cell-based; conditions: Human immunodeficiency virus 1, HOS-313; in short: as §2
HIV-1 M:B_Lai = assay: Antiviral activity against HIV1 LAI infected in human TZM cells assessed as inhibition of viral replication; assay type: functional, organism-based; conditions: Human immunodeficiency virus 1, LAI
In short: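 Single-cycle inhibition assay in TZM (HeLa-derived indicator) cells infected with replication-competent wild-type HIV-1 LAI across a range of compound concentrations; IC50 reported.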

TZM [7] = assay: Cytotoxicity against human TZM cells up to 10 uM after 48 hrs by XTT assay
[8] = Cytotoxicity against human GHOST cells up to 10 uM after 48 hrs by XTT assay
[9] = Cytotoxicity against human Hut/CCR5 cells up to 10 uM after 48 hrs by XTT assay; conditions: hut/ccr5, 48 h
[10] = Inhibition of HIV1 reverse transcriptase M41L/D67N/K70R/T215Y/K219Q mutant-mediated viral DNA synthesis in human HOS-313 cells expressing HSV thymidine kinase assessed as luciferase activity treated 3 hrs before infection measured after 48 hrs by luminescence assay; assay type: cell-based; conditions: Human immunodeficiency virus 1, HOS-313; in short: as §2
[11] = Inhibition of HIV1 reverse transcriptase M41L/D67N/K70R/T215Y/K219Q mutant-mediated viral DNA synthesis in human HOS cells assessed as luciferase activity treated 3 hrs before infection measured after 48 hrs by luminescence assay; assay type: cell-based; conditions: Human immunodeficiency virus 1, HOS; in short: as §2
[12] = Cytotoxicity against human Hut/CCR5 cells at 5% (w/v) after 48 hrs by XTT assay; assay type: cell-based; conditions: hut/ccr5, 48 h
In short: (§3)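 Cells (TZM, GHOST, HuT-CCR5) incubated 48 h with five dilutions of compound; XTT substrate then added for a further 4–5 h, and viability read from conversion of the dye by live cells. Hydroxypropyl-β-cyclodextrin served as positive control for killing.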

[13] = Cytotoxicity against human GHOST cells at 5% (w/v) after 48 hrs by XTT assay; assay type: cell-based; in short: as §3
TZM [14] = assay: Cytotoxicity against human TZM cells at 5% (w/v) after 48 hrs by XTT assay; assay type: cell-based; in short: as §3

Structure (SMILES): Cc1cn([C@@H]2C[C@H](COP(=O)(O)OP(=O)(O)OP(=O)(O)O)[C@@H](O)C2)c(=O)[nH]c1=O
- inhibition [1]: Active
- inhibition [2]: Active
- inhibition [3]: inactive

Structure (SMILES): Cc1cn([C@@H]2C[C@H](CO)[C@@H](O)C2)c(=O)[nH]c1=O
- IC50 [4]: 4600 nM
- Ratio IC50 [5]: 4
- IC50 [6]: 1000 nM
- IC50 (HIV-1 M:B_Lai): 50 nM
- Activity (TZM [7]): Non-toxic
- Activity [8]: Non-toxic
- Activity [9]: Non-toxic
- IC50 [10]: 870 nM
- IC50 [11]: 1300 nM

Structure (SMILES): Cc1cn([C@H]2C[C@H](N=[N+]=[N-])[C@@H](CO)O2)c(=O)[nH]c1=O [ZIDOVUDINE]
- IC50 [4]: 39.6 nM
- IC50 [11]: 20.1 nM

Structure (SMILES): CC(O)COC[C@H]1O[C@@H]2O[C@H]3[C@H](O)[C@@H](O)[C@@H](O[C@H]4[C@H](O)[C@@H](O)[C@@H](O[C@H]5[C@H](O)[C@@H](O)[C@@H](O[C@H]6[C@H](O)[C@@H](O)[C@@H](O[C@H]7[C@H](O)[C@@H](O)[C@@H](O[C@H]8[C@H](O)[C@@H](O)[C@@H](O[C@H]1[C@H](O)[C@H]2O)O[C@@H]8COCC(C)O)O[C@@H]7COCC(C)O)O[C@@H]6COCC(C)O)O[C@@H]5COCC(C)O)O[C@@H]4COCC(C)O)O[C@@H]3COCC(C)O (stereo partly drawn) [2-HYDROXYPROPYL-BETA-CYCLODEXTRIN]
- Activity [12]: > 50%
- Activity [13]: > 50%
- Activity (TZM [14]): > 50%

Structure (SMILES): Cc1cccc2c1OP(=O)(OC[C@H]1C[C@@H](n3cc(C)c(=O)[nH]c3=O)C[C@@H]1O)OC2 (some centres not stated)
- Activity (TZM [7]): Non-toxic
- Activity [8]: Non-toxic
- Activity [9]: Non-toxic

Structure (SMILES): Cc1cn([C@H]2C[C@H](O)[C@@H](COP(=O)(O)OP(=O)(O)OP(=O)(O)O)O2)c(=O)[nH]c1=O
- inhibition [2]: inactive

Structure (SMILES): Cc1cn([C@H]2CC[C@@H](COP(=O)(O)OP(=O)(O)OP(=O)(O)O)O2)c(=O)[nH]c1=O
- inhibition [2]: Active
